# Source: PubChem BioAssay
# Active and inactive are the calls of the source.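 How the source made its calls, unless noted: active means Her2 level under about 52% in both replicate screens, with viability over 70% of control (limit read from the data); inconclusive means Her2 under the limit in one screen only, or viability under 70%; inactive means Her2 level above the set limit.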
# Columns and labels:
# [1] = reducers of endogenous Her2 protein level, primary screen, SKBR3 breast tumor cells, AlphaScreen, ATP viability (AID 461); conditions: 18-24 h, measured here: SKBR3 viability, ATP luminescence, at 10 µM;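 on Her2 level: lower value means less Her2 protein in the cells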;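 on viability: percent of carrier control wells set as 100% viability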
# [2] = target: Receptor tyrosine-protein kinase erbB-2 (Homo sapiens) (UniProt P04626); test: as above; conditions: 18-24 h, at 10 µM, stronger effect = lower value
# [3] = SK-BR-3 cell growth inhibitors, pilot screen, 24 h, human (AID 572;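 active means viability at or below 10% of carrier control in both of two separate runs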;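 further: compound exposure lasted between 18 and 24 h rather than exactly 24 h; 100% = carrier-treated control wells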); conditions: SK-BR-3 viability, CellTiter-Glo luminescence, at 10 µM, stronger effect = lower value
# [4] = HUVEC growth inhibition – cell-based, human, primary screen (AID 575;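 active means viability at or below 30% in both replicate assays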;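 further: 100% = median of untreated cell wells with 0.1% DMSO on each plate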); conditions: HUVEC proliferation, CellTiter-Glo luminescence, 72 h; at 10 µM; stronger effect = lower value
# Outline: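 Test system – primary HUVEC, no more than 12 passages · Dosing – one dose, 10 µM final, 0.1% DMSO · Times – 72 h treatment at 37 °C · Measured by – ATP-based CellTiter-Glo luminescent read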
# [5] = growth inhibitors of H69AR lung tumor, primary screen, human, duplicate replicates (AID 580;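 active means viability at or under a set limit in both replicates, limit being median viability minus 3 SD, cut at about 48% in these data, passing the limit was not always enough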;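 further: 100% = mean luminescence of untreated wells and 0% = no signal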); conditions: H69AR lung tumor cells viability, ATP luminescence, 72 h; at 10 µM; stronger effect = lower value
# [6] = reversal of MRP1-mediated doxorubicin resistance, pilot screen, H69AR cells, doxorubicin co-treatment (AID 601;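 active means viability loss from added drug above about 55%, and viability with drug at most 40%, in both replicates, limit read from the data, passing the limit was not always enough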); conditions: CellTiter-Glo, 72 h, at 10 µM; for differential viability (reversal): stronger effect = higher value
# [7] = 384-well plate pilot, post-Golgi transport modulator project, inhibition of yeast transport mutant growth (AID 636; in the data active means inhibition above about 31%); conditions: absorbance 615 nm, about 18 h, stronger effect = higher value
# [8] = growth suppression of yeast trafficking mutant, preliminary HTS, modulators of trafficking downstream of Golgi apparatus project, 1536-format plate, OD 615 nm (AID 637; in the data active means inhibition above about 30%); conditions: yeast transport mutant growth, absorbance 615 nm, 18 h; stronger effect = higher value
# [9] = H69AR cells + 2 uM doxorubicin, measured here: viability with 2 uM doxorubicin, stronger effect = lower value
# [10] = H69AR cells, compound alone cytotoxicity
# Sequence of Receptor tyrosine-protein kinase erbB-2 (Homo sapiens) (P04626 whole entry, looked up): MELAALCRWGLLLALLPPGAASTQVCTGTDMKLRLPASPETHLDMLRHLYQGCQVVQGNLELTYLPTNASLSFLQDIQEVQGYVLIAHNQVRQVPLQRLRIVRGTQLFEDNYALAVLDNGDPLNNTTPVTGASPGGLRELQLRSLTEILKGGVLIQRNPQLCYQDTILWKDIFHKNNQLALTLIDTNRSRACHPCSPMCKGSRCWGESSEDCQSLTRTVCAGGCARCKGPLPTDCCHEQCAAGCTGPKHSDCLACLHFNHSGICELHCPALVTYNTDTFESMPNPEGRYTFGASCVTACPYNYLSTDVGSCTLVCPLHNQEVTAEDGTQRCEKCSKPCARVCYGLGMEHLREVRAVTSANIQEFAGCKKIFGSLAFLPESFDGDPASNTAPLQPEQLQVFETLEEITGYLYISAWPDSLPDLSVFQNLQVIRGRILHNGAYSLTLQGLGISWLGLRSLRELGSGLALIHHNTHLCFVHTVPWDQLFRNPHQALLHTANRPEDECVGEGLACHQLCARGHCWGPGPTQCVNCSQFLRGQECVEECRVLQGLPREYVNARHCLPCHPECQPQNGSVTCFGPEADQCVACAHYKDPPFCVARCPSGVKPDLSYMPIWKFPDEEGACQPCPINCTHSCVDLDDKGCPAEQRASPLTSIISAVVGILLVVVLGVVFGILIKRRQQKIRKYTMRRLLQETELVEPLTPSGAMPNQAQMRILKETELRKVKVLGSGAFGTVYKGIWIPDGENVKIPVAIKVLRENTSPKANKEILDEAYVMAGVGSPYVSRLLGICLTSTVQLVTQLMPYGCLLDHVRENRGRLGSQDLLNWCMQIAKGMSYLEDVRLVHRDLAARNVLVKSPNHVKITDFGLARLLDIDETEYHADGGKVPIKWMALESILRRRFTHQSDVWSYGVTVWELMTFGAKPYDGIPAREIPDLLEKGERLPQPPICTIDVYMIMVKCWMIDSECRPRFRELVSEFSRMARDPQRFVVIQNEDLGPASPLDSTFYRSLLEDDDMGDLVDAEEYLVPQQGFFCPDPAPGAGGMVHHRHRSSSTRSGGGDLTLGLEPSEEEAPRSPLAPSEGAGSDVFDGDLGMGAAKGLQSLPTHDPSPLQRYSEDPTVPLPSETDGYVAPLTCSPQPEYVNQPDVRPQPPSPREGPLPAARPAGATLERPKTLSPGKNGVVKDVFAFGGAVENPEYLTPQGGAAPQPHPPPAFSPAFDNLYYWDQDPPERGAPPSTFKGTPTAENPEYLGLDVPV
Structure (SMILES),viability [1] [%],Her2 level [2],viability [3],viability [4],viability [5],differential viability (reversal) ([6]; H69AR cells + 2 uM doxorubicin),"viability [6, 9] [%]","viability [6, 10] [%]",inhibition [7],inhibition [8]
CCc1ccccc1NC(=O)C(C#N)Cc1cccnc1 (stereo not given),90,88.5% (inactive),90% (inactive),97.4% (inactive),94.6% (inactive),-1.77% (inactive),96.3,94.6,-2.57% (inactive),-0.49% (inactive)
CN1CCN(S(=O)(=O)c2ccc(Sc3nnc(-c4cccs4)n3-c3ccccc3)nc2)CC1,120,87.5% (inactive),120% (inactive),89.4% (inactive),85.7% (inactive),3.53% (inactive),82.2,85.7,-5.27% (inactive),-10% (inactive)
COc1ccc(/C(O)=C2/C(=O)C(=O)N(CCN(C)C)C2c2ccccn2)cc1OC (stereo not given),92.5,91.5% (inactive),92.5% (inactive),103% (inactive),91.5% (inactive),3.17% (inactive),88.3,91.5,-4.19% (inactive),-6.19% (inactive)
O=C(CSc1nnnn1C1CCCCC1)N1CCc2ccccc21,91,82.5% (inactive),91% (inactive),60.9% (inactive),87.1% (inactive),-3.15% (inactive),90.2,87.1,-3.87% (inactive),-2.79% (inactive)
COc1cccc(CNC(=O)CCn2c(=O)oc3ccccc32)c1,77.5,94.5% (inactive),77.5% (inactive),94.7% (inactive),86.4% (inactive),-3.03% (inactive),89.4,86.4,-5.92% (inactive),-1.82% (inactive)
Cc1cc(=O)[nH]c(=S)n1-c1ccccc1,99.5,74.5% (inactive),99.5% (inactive),101% (inactive),100% (inactive),17.7% (inactive),82.6,100,-7.03% (inactive),3.33% (inactive)
COc1ccc2nc3oc(C(=O)NC4CCN(Cc5ccccc5)CC4)cc3cc2c1,76.5,89.5% (inactive),76.5% (inactive),57.5% (inactive),82.6% (inactive),1.69% (inactive),80.9,82.6,-2.76% (inactive),-14.8% (inactive)
O=[n+]1c2c(n([O-])c3c1CCCC3)CCCC2,108,91% (inactive),108% (inactive),93.9% (inactive),88.6% (inactive),-8.33% (inactive),96.9,88.6,-0.65% (inactive),7.38% (inactive)
O=C(O)c1cc(Cl)c(Cl)cc1C(=O)N1CCCC1,97.5,100% (inactive),97.5% (inactive),87.2% (inactive),98.7% (inactive),-2.26% (inactive),101,98.7,-1.79% (inactive),-1.17% (inactive)
O=S(=O)(NCCc1ccccc1F)c1cccc(S(=O)(=O)N2CCOCC2)c1,87,94.5% (inactive),87% (inactive),96.8% (inactive),97.5% (inactive),9.29% (inactive),88.2,97.5,-3.42% (inactive),3.77% (inactive)
O=C(O)CCCC(=O)Nc1nc(-c2ccc(F)cc2)cs1,97.5,75.5% (inactive),97.5% (inactive),83.3% (inactive),96.5% (inactive),4.08% (inactive),92.4,96.5,-3.95% (inactive),-4.5% (inactive)
COc1ccc(C(CC(=O)O)NC(=O)c2ccccc2)cc1OC (stereo not given),110,101% (inactive),110% (inactive),94.6% (inactive),83.6% (inactive),-6.46% (inactive),90.1,83.6,0.78% (inactive),-6.33% (inactive)
COc1ccc(C2CC(=O)C(C=NCCN3CCOCC3)=C(O)C2)cc1 (stereo not given),87.5,87% (inactive),87.5% (inactive),85.7% (inactive),98.5% (inactive),2.73% (inactive),95.8,98.5,-0.79% (inactive),8.69% (inactive)
CCn1c(=S)sc2nc(C)sc21,94,100% (inactive),94% (inactive),96.6% (inactive),93.7% (inactive),3.59% (inactive),90.1,93.7,-4.27% (inactive),1.94% (inactive)
CC1=Nn2c(nnc2-c2cc(-c3ccccc3)n[nH]2)SC1,97.5,78% (inactive),97.5% (inactive),94.3% (inactive),91.4% (inactive),7.02% (inactive),84.4,91.4,-3.47% (inactive),7.05% (inactive)
COC(=O)C(NC(C)=O)(Nc1nc2ccc(S(C)(=O)=O)cc2s1)C(F)(F)F (stereo not given),96.5,87.5% (inactive),96.5% (inactive),93.8% (inactive),102% (inactive),1.18% (inactive),101,102,-2.11% (inactive),-1.27% (inactive)
COc1ccc2c(C(=O)CN(C)C3CCCCC3)c[nH]c2c1,115,72.5% (inactive),115% (inactive),92.3% (inactive),64.7% (inactive),-10.2% (inactive),74.9,64.7,-0.92% (inactive),-0.81% (inactive)
COC(=O)COc1ccc(S(=O)(=O)NCCC2=CCCCC2)cc1,99,83.5% (inactive),99% (inactive),10.6% (active),95% (inactive),-3.67% (inactive),98.7,95,0% (inactive),-1.13% (inactive)
CSc1nnc2c3ccccc3n(CCc3ccccc3)c2n1,90,100% (inactive),90% (inactive),68.6% (inactive),89.4% (inactive),3.33% (inactive),86.1,89.4,-1.35% (inactive),46.2% (active)
COc1ccc2nc(NC(=O)C3CCCN(S(=O)(=O)c4cccc5nsnc45)C3)sc2c1 (stereo not given),96.5,97.5% (inactive),96.5% (inactive),75% (inactive),83.1% (inactive),-10.1% (inactive),93.2,83.1,4.53% (inactive),-2.7% (inactive)
CCCCN(Cc1cc2cc(OC)ccc2[nH]c1=O)C(=O)COc1ccccc1,73,79% (inactive),73% (inactive),108% (inactive),93.6% (inactive),-4.48% (inactive),98.1,93.6,-0.13% (inactive),0.82% (inactive)
CCc1nnc(NC(=O)C2CCN(c3nccc(C)n3)CC2)s1,112,93% (inactive),112% (inactive),100% (inactive),99.5% (inactive),5.65% (inactive),93.9,99.5,-6.22% (inactive),-2.17% (inactive)
CCCCOC(=O)n1c(SCC(=O)N(CC)CC)nc2ccccc21,86,97.5% (inactive),86% (inactive),81.8% (inactive),91.4% (inactive),1.75% (inactive),89.6,91.4,-1.82% (inactive),-4.29% (inactive)
O=C(NCCO)c1scc2c1OCCO2,104,92% (inactive),104% (inactive),91.8% (inactive),93.6% (inactive),-7.95% (inactive),102,93.6,-5.73% (inactive),-1.8% (inactive)
CCc1nnc(NC(=O)c2cc3c(s2)CCCCC3)s1,92.5,108% (inactive),92.5% (inactive),90.5% (inactive),76.1% (inactive),-2.58% (inactive),78.7,76.1,-1.17% (inactive),-3.44% (inactive)
COCCNC(=O)CCc1nc(-c2ccccc2)no1,87,103% (inactive),87% (inactive),92.6% (inactive),103% (inactive),5.2% (inactive),98.1,103,-3.47% (inactive),2.7% (inactive)
CN(CCC#N)C(=O)COC(=O)c1ccc(Cl)c(S(N)(=O)=O)c1,104,97.5% (inactive),104% (inactive),106% (inactive),95.9% (inactive),7.13% (inactive),88.8,95.9,-4.93% (inactive),3.71% (inactive)
CCCc1cn(S(=O)(=O)c2ccc(OC)cc2OC)nc1N,98,84.5% (inactive),98% (inactive),92.8% (inactive),92.4% (inactive),3.72% (inactive),88.7,92.4,-7.2% (inactive),0% (inactive)
